Sampled rows, rich in hits. Any-hit rate of the full collection: about 4.7%.
GRIN3A LBD mod: NR3A (human) ligand-binding domain modulation. NR3A LBD differential scanning fluorimetry, Tm shift; 0% = protein alone, 100% = glycine-bound protein. Tm shift relative to glycine control, % at 25 µM. actives 2.5% (n = 340,000);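 active means melting temperature shift of at least 10% of the positive control shift, at one fixed dose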
SKN-1 inh: blocks SKN-1 activity in C. elegans. C. elegans VP596 Pgst-4::GFP/RFP ratio, acrylamide-induced, 24 h. inhibition, % at 21.8 µM. actives 0.49% (n = 360,000). AID 624304;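 active means interference check ratio from 0.5 to 1.5 plus GFP to RFP signal ratio inhibition reaching or exceeding a fixed threshold, cut at about 30% in these data, passing the limit was not always enough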
MPTP inh: blocks calcium-induced mitochondrial swelling; isolated mouse mitochondria, Ca2+ swelling absorbance, 30 min; inhibition, % at 10 µM; actives 1.4% (n = 360,000); AID 602449;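 active means inhibition of 50% or more, scaled per plate between neutral and stimulator controls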;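 further: 0% = DMSO wells given calcium and 100% = 1 mM EGTA wells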
MT1-MMP act inh: blocks activation of human MT1-MMP; AID 651647; actives 0.061% (n = 360,000); P50281; HT1080 RFP-PRO-GFP cells, GFP/RFP ratio fluorescence, overnight; percent of plate control window, DMSO zero; GFP/RFP ratio change, % at 20 µM;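 active means GFP/RFP ratio change of at least 30% with cell ATP level not reduced by more than half and red fluorescence within 50% of control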
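Assay system: RFP-PRO-GFP reporter HT1080 cells; read-out basis: GFP/RFP fluorescence ratio; benchmarks: DMSO wells and RFP-L50D-GFP cells; doses: 20 µM single dose, 1% DMSO; schedule: overnight cell settling, then overnight compound exposure, 37 °C, 5% CO2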
ADAM10 inh: inhibits human ADAM10. actives 0.62% (n = 370,000). inhibition, % at 7 µM. O14672. AID 720582. recombinant ADAM10, EDANS/DABCYL FRET peptide cleavage, 3 h;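 active means inhibition above a per-campaign cutoff equal to the mean of compounds falling between control-based bounds plus 3 SD, cut at about 20% in these data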;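 further: 0% = DMSO wells while the 100% control is not disclosed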
ADAM17 inh: inhibits human ADAM17; P78536; recombinant ADAM17, EDANS/DABCYL FRET peptide cleavage; inhibition, % at 6.95 µM; AID 720648; actives 0.83% (n = 370,000);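 active means inhibition above the mean of compounds lying between control limits plus 3 SD, set per campaign, cut at about 8.5% in these data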;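 further: 0% = DMSO-only wells as the low control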
Target sequence (P78536 215-824 limits assumed): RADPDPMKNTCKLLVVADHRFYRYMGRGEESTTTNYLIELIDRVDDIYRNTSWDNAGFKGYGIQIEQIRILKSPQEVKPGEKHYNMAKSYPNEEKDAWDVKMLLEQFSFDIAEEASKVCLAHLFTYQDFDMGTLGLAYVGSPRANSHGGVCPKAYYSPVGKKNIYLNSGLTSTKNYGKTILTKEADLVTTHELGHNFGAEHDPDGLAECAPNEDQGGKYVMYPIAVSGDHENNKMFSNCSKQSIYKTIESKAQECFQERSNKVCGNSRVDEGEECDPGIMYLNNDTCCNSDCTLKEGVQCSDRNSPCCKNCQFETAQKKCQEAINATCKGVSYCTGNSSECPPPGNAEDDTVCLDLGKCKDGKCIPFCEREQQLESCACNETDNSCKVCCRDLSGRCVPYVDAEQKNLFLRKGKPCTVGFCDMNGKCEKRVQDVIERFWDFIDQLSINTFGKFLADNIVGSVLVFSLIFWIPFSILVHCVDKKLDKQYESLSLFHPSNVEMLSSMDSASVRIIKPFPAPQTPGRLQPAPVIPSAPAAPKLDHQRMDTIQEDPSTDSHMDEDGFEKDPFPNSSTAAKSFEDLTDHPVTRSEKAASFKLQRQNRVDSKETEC
The depositor's hits bear a star; . = no result given.

SMILES	GRIN3A LBD mod	SKN-1 inh	MPTP inh	MT1-MMP act inh	ADAM10 inh	ADAM17 inh
O=C(NC1CCCCC1)C(c1cccs1)N(Cc1cccs1)C(=O)c1cccs1 (stereo not drawn)	2	5	7	-20	4	-3
C/C(=N\Nc1ccc(S(=O)(=O)Nc2ccccc2)cc1[N+](=O)[O-])c1ccncc1	.	.	.	.	-1	-2
CCOC(=O)C1=CN(Cc2ccco2)S(=O)(=O)N(CC)C1c1ccccc1 (stereo not drawn)	0	6	0	1	-1	-3
CCOC(=O)CC(NC(=O)c1cccs1)c1ccc(C)cc1 (stereo not drawn)	-1	-15	-1	4	10	2
Fc1ccccc1C1c2cccn2CCN1C(=S)Nc1cccc(Br)c1 (stereo not drawn)	0	-6	3	1	5	3
Cc1c(C2(O)CCCCC2)[nH]c2ccccc12	.	.	.	.	-9	-5
CCOC(=O)c1c(C)[nH]c(N=Nc2ccc(C)cc2)c1C	7	16	4	6	10	15*
CS(=O)(=O)N1CCN(c2nc3ccc(Cl)cc3s2)CC1	2	-1	1	2	1	0
CCOC(=O)c1c(C)[nH]c(C(=O)OCC(=O)c2ccccc2)c1C	-7	8	-1	-1	5	-1
c1ccc2c(Cn3nnc4ccccc43)cccc2c1	11*	6	0	2	9	1
CC(C)C(C)NC(=O)CN1C(=O)NC(C)(c2ccc3ccccc3c2)C1=O (stereo not drawn)	3	2	1	5	-10	-3
c1ccc2sc(SCc3ccc(-c4nnco4)cc3)nc2c1	-4	54*	-1	2	10	6
CCOC(=O)c1c(NC(=O)CSc2nc3ccc(C)cc3[nH]2)sc2c1CC(C)(C)NC2(C)C	-2	13	2	-6	-5	0
O=C(c1cc(COc2ccc(F)cc2Cl)on1)N1CCCCCC1	15*	38*	-1	1	0	-2
CCOC(=O)[C@]12CCCC3=C1N(CCC3)C(=O)[C@@H](CC(=O)NCCCN1CCCC1=O)C2	.	.	.	.	2	0
C=CCn1c(-c2ccccc2)nc2nc3ccccc3nc21	1	9	-3	-3	-423	-111
COc1ccc(/C=N/NC(=O)c2cccc([N+](=O)[O-])c2)c2ccccc12	34*	6	1	3	-3	-2
CCC(=O)N(Cc1ccco1)Cc1cc2cccc(C)c2n2nnnc12	-1	-4	1	0	3	1
CC(=O)Nc1ccc(NC(=O)c2cc(-c3cc(C)c(C)cc3O)n[nH]2)cc1	32*	-5	1	6	-9	-6
COc1cc2c(cc1Cl)/C(=C\CCN(C)C)c1ccccc1S2	18*	9	0	-7	-10	-4
COc1ccc(OCC(=O)NNC(=O)C2CCCO2)cc1 (stereo not drawn)	0	-16	-6	1	-6	-1
O=C(NCc1ccco1)C(c1ccccc1F)N(Cc1cccnc1)C(=O)Cn1nnc2ccccc21 (stereo not drawn)	11*	6	0	-3	11	-1
COc1ccc(S(=O)(=O)NCc2c(-c3ccccc3)noc2C)c(OC)c1	0	5	3	-2	4	3
c1ccc(C(Nc2cccnc2)c2ccccc2)cc1	0	-4	-1	-1	-3	-4
O=C(N/N=C/c1ccc(Cl)cc1)Nc1ccccc1	13*	41*	15	1	-5	-2
SMILES	GRIN3A LBD mod	SKN-1 inh	MPTP inh	MT1-MMP act inh	ADAM10 inh	ADAM17 inh
NNC(=O)CC12CC3CC(C1)CC(n1ncnn1)(C3)C2	-1	6	-1	2	9	4
COc1ccc(NC(=O)[C@@H]2CC=C[C@@H]3CCN(C4CCCCC4)C(=O)[C@@H]32)cc1	12*	5	1	0	7	-3
O=C(Cn1ccnc1[N+](=O)[O-])N(CCO)CCO	.	11	-1	3	-6	2
CCCc1nnc(SCC(=O)Nc2ccc3c(c2)OCCO3)n1CCOC	1	-13	0	4	7	1
COCCn1c(SCC(=O)N(C)C2CCS(=O)(=O)C2)nc2ccccc2c1=O (stereo not drawn)	0	-1	0	2	-16	-7
COc1ccc(Nc2oc(COc3ccccc3F)nc2C#N)cc1	-10	5	1	-4	-6	-1
O=C(Nc1ccccc1)Nc1nc(-c2ccc(F)c(F)c2)cs1	28*	13	28	1	.	.
CCOC(=O)c1cnn(-c2cc(C(C)(C)C)nc3c(-c4ccccc4)c(C)nn23)c1N	1	7	2	5	3	-5
c1ccc(-c2ccc(-n3ccnc3)cc2)cc1	1	82*	1	-2	6	-5
Cc1ccc(S(=O)(=O)N/N=C/c2c[nH]c3ccccc23)cc1	31*	0	13	1	6	3
CCN(c1ccccc1)S(=O)(=O)c1ccc(Oc2ccc([N+](=O)[O-])cc2)nc1	2	20	0	1	0	0
Cc1nc(Cl)cc(N/N=C/c2ccc(O)cc2O)n1	19*	-3	2	7	-2	1
CCN1C(=O)C(CC(=O)Nc2ccc(F)cc2)N(Cc2cccs2)C1=S (stereo not drawn)	13*	-25	0	1	6	3
CNc1ccc(Br)cc(C(=O)/C=C/c2ccc(Cl)cc2Cl)c1=O	-3	3	3	-16	-13	-5
CSC1=NC2(CC(c3ccccc3)Oc3cc(O)ccc32)CC(C)(C)N1 (stereo not drawn)	11*	43*	4	-9	0	-3
O=C(NNC(=O)c1cccs1)c1ccc(F)cc1	-1	9	0	1	-17	0
O=C(Nc1cccc(Br)c1)c1ccc2c(c1)SC1=NS(=O)(=O)CCN12	18*	-13	0	12	-16	5
CC(=O)c1ccc(NC(=O)c2ccc(C)c(Br)c2)cc1	28*	12	13	4	6	1
Oc1nc(Nc2cccc(Cl)c2)sc1/C=C1\C=Nc2ccccc21	37*	4	33	-4	-1	2
N#C/C(=C\c1cccnc1)c1ccc(Br)cc1	-5	44*	-1	-2	-1	-3
COc1cccc(/C=N/NC(=O)CCCC(=O)Nc2ccc(Br)cc2)c1	20*	3	0	3	10	1
O=C(NCCN1C(=O)S/C(=C\c2ccc(Cl)cc2)C1=O)c1ccc(F)c(S(=O)(=O)N2CCOCC2)c1	-2	9	1	5	0	5

Source: PubChem BioAssay
